{"source": "paper PMC4867259", "about": "(Free radical biology & medicine, 2016)", "key": {"[1]": {"target": "T1, DEGS1 (Homo sapiens, UniProt O15121)", "T1 sequence (O15121 1-323)": "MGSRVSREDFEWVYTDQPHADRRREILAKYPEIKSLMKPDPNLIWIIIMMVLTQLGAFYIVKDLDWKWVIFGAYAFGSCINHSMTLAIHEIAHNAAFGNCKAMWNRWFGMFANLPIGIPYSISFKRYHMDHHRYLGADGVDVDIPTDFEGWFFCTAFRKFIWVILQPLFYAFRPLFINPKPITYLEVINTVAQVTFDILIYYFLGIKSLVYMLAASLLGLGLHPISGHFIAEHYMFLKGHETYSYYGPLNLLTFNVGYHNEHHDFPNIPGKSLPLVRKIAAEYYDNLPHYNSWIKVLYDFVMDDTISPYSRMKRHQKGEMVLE", "assay": "In vitro DEGS assay with HCT-116 cell homogenates", "type": "biochemical", "method_in_brief": "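HCT-116 cells were treated for 1 or 2 h with test compound, reference inhibitor or DMSO. Cells were homogenized in 5 mM Hepes (pH 7.4) with 50 mM sucrose and kept 10 min on ice, and unbroken cells were removed at 250 × g for 5 min at 4 °C. Homogenate was incubated with 2 mM NADH and 10 μM C8:0-dihydroceramide substrate for 1 h at 37 °C. Lipids were extracted and C8:0-Cer and C8:0-SM quantified by LC-MS/MS; n = 3 independent experiments.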"}, "[2]": {"target": "T2, human recombinant COX-2 (Homo sapiens, UniProt P35354)", "T2 sequence (P35354 18-604)": "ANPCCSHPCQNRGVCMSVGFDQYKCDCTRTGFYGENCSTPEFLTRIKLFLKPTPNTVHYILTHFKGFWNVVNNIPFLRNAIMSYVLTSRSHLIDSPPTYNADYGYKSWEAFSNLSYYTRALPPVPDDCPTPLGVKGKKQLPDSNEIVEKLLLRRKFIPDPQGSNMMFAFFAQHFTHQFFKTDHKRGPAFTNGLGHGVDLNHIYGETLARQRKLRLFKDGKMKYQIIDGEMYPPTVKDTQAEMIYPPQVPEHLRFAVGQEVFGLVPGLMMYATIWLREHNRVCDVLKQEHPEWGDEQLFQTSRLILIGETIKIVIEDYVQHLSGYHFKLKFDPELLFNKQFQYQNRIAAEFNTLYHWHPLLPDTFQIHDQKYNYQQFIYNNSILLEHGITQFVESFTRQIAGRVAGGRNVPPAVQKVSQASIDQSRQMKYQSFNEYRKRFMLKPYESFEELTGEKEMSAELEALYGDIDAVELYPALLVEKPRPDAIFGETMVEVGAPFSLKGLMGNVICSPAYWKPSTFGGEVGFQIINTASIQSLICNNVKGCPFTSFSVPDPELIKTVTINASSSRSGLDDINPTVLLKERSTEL", "assay": "COX-2 enzyme activity assay", "type": "biochemical", "method_in_brief": "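Test compound was preincubated with enzyme in 0.1 M Tris (pH 8.0) containing 5 mM EDTA, 2 mM phenol and 1 µM hematin. Arachidonic acid (5 µM final) was added for 2 min, and 0.1 M HCl stopped the reaction. Stannous chloride in 0.1 M HCl reduced PGG2/PGH2 to PGF2α, quantified by ELISA. IC50 values are mean ± SEM of four or more independent experiments.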"}, "[3]": {"target": "T3, human recombinant 5-LOX (Homo sapiens, UniProt P09917)", "T3 sequence (P09917 1-674)": "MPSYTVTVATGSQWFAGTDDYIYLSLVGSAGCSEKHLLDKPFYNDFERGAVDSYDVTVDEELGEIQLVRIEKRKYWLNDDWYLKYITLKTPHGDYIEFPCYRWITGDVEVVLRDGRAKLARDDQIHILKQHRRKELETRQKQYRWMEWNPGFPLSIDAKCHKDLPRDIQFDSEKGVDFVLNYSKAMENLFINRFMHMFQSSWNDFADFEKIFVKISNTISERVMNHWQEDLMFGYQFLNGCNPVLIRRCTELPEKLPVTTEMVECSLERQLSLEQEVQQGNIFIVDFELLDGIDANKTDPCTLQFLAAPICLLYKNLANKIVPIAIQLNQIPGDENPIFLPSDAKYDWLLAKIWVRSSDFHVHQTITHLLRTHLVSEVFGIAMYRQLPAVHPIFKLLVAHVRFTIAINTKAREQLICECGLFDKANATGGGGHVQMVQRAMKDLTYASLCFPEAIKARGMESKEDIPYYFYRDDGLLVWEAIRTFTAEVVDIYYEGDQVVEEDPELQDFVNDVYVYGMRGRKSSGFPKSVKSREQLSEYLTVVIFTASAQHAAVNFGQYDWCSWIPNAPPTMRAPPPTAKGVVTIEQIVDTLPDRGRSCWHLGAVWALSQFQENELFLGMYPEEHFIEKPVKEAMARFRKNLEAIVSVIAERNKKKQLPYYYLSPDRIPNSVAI", "assay": "5-LOX activity, ferrous oxidation-xylenol orange", "type": "biochemical"}, "[4]": {"tested_on": "HT-29 cells", "assay": "MTT cell viability assay, HT-29", "type": "cell-based, human", "details": "time- and dose-dependent", "method_in_brief": "(§1)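 Cells were grown with 10% FBS at 37 °C and 5% CO2: HCT-116 in McCoy's 5A, HT-29 in DMEM. Cells were exposed to test compound at indicated concentrations and times, and viability was read by MTT (mitochondrial dehydrogenase activity) relative to DMSO controls. […] Values are mean SD of at least three independent experiments.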"}, "[5]": {"tested_on": "DEGS-1 protein expression in HCT-116 cells", "assay": "Western blotting of DEGS-1 protein expression", "type": "cell-based, human", "details": "10 or 20 μM for 8 or 16 h", "method_in_brief": "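HCT-116 cells were lysed in Tris-EDTA buffer with 1% SDS, 2 mM Na3VO4 and protease inhibitors. Protein was measured by BCA, and equal amounts were resolved by SDS-PAGE and immunoblotted with anti-DEGS-1 antibody.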"}, "[6]": {"tested_on": "HCT-116 cells", "assay": "Sphingolipid levels by LC-MS/MS", "type": "cell-based, human", "method_in_brief": "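Treated HCT-116 pellets were extracted in methanol/chloroform/water with internal standards (C12:0- and C25:0-ceramide, C17-sphingosine, C17-sphinganine, C12:0-SM), tip-sonicated 20 s, and incubated overnight at 48 °C. An aliquot was taken for total choline phospholipids (enzymatic colorimetric assay). The remainder was hydrolysed with methanolic KOH (37 °C, 2 h) and dried under N2. Positive-mode MRM LC-MS/MS was run, ceramides/sphingoid bases on C18 and SMs on C8; vs DMSO controls, n ≥ 3.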"}, "[7]": {"tested_on": "HCT-116 cells", "assay": "Annexin V / propidium iodide apoptosis, flow cytometry", "type": "cell-based, human", "details": "20 μM for 24 h, compared with DMSO-treated controls", "method_in_brief": "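HCT-116 cells were grown in McCoy's 5A with 10% FBS at 37 °C and 5% CO2. After treatment, floating and attached cells were pooled and stained with an annexin V–fluorescein/propidium iodide kit. Flow cytometry read apoptosis from annexin V (Ex 488, Em 518 nm) and necrosis from PI (Ex 488-540, Em 617 nm). Data are representative of three or more independent experiments.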"}, "[8]": {"tested_on": "HCT-116 cells", "assay": "MTT cell viability assay, HCT-116", "type": "cell-based, human", "details": "time- and dose-dependent", "method_in_brief": "as §1"}, "[9]": {"tested_on": "HCT-116 cells", "assay": "Western blotting of LC3-II, caspase-9 and PARP", "type": "cell-based, human", "details": "20 μM for 24 h", "method_in_brief": "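HCT-116 lysates were prepared in Tris-EDTA with 1% SDS, 2 mM Na3VO4 and protease inhibitors, and protein was quantified by BCA. Equal protein was resolved by SDS-PAGE and probed for LC3, caspase-9, PARP-1 and actin. Caspase-9 activation and PARP cleavage served as apoptosis read-outs and LC3-II as the autophagy read-out. Blots are representative of three or more independent experiments.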"}, "[10]": {"target": "T4, DEGS (Rattus norvegicus, UniProt Q5XIF5)", "T4 sequence (Q5XIF5 1-323)": "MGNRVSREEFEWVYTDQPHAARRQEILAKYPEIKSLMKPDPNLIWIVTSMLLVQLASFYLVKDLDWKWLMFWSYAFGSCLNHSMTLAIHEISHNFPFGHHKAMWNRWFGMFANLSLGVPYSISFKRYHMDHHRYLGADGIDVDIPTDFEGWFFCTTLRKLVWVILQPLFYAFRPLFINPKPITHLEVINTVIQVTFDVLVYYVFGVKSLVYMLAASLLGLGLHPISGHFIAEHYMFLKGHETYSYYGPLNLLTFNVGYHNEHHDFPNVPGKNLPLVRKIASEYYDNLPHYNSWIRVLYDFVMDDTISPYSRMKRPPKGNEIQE", "assay": "DEGS assay with rat liver microsomal fraction", "type": "biochemical", "details": "rat liver microsomal fraction as source of DEGS; data not shown"}, "[11]": {"tested_on": "colon tumorigenesis induced by AOM and DSS", "assay": "AOM/DSS-induced colon tumorigenesis in mice", "type": "in vivo, male Balb/c mice", "details": "0.022% in diet"}}, "data": [{"smiles": "CCCCCCCCCCCCCC1=C([C@@H](O)[C@H](CO)NC(=O)CCCCCCC)C1", "note": "[C8-CPPC, C8-cyclopropenylceramide, reference compound]", "values": [{"measurement": "inhibition of DEGS1 enzyme activity", "setting": "[1]; 1 μM, 1 or 2 h treatment of HCT-116 cells", "result": "~ 95%"}]}, {"smiles": "Cc1c(O)cc2c(c1C)O[C@](C)(CCC[C@H](C)CCC[C@H](C)CCCC(C)C)CC2", "note": "[γT, γ-tocopherol]", "values": [{"measurement": "IC50", "setting": "[2]", "result": "> 50", "unit": "µM"}, {"measurement": "inhibition of COX-2 at 50 μM", "setting": "[2]", "result": "neither γT nor δT at 50 μM inhibited COX-2"}, {"measurement": "IC50", "setting": "[3]", "result": "> 50", "unit": "µM"}, {"measurement": "inhibition of 5-LOX at 50 μM", "setting": "[3]", "result": "neither γT nor δT at 50 μM inhibited COX-2 or 5-LOX"}]}, {"smiles": "Cc1cc(O)cc2c1O[C@](C)(CCC[C@H](C)CCC[C@H](C)CCCC(C)C)CC2", "note": "[δT, δ-tocopherol]", "values": [{"measurement": "inhibition of COX-2 at 50 μM", "setting": "[2]", "result": "neither γT nor δT at 50 μM inhibited COX-2"}, {"measurement": "inhibition of 5-LOX at 50 μM", "setting": "[3]", "result": "neither γT nor δT at 50 μM inhibited COX-2 or 5-LOX"}]}, {"smiles": "Cc1cc(O)cc2c1O[C@](C)(CCC[C@H](C)CCC[C@H](C)CCCC(C)C(=O)O)CC2", "note": "(some centres unmarked) [δT-13’-COOH]", "values": [{"measurement": "cell viability", "setting": "[4]", "result": "decreased the viability"}, {"measurement": "effect on DEGS-1 protein expression", "setting": "[5]", "result": "no effect"}, {"measurement": "C16:0-Cer", "setting": "[6]; 20 μM, 2 h incubation, compared with solvent controls", "result": "significant decrease"}, {"measurement": "sphingomyelin species and total SMs", "setting": "[6]; 10 or 20 μM, 1-16 h", "result": "persistent decrease"}, {"measurement": "total dihydroceramides, individual dhCers and dihydrosphingosine", "setting": "[6]; 10 or 20 μM, after 1-2 h treatment, compared with controls", "result": "dose-dependently increased"}, {"measurement": "inhibition of DEGS1 enzyme activity", "setting": "[1]; 20 μM, 1 h pre-incubation of HCT-116 cells", "result": "~ 38%"}, {"measurement": "inhibition of DEGS1 enzyme activity", "setting": "[1]; 20 μM, 2 h pre-incubation of HCT-116 cells", "result": "~ 47%"}, {"measurement": "apoptosis (annexin V staining)", "setting": "[7]", "result": "induced early and late-stage apoptosis"}, {"measurement": "cell viability", "setting": "[8]", "result": "decreased the viability"}, {"measurement": "LC3-II, a marker of autophagy", "setting": "[9]", "result": "increase of LC3-II"}, {"measurement": "inhibition of DEGS enzyme activity", "setting": "[10]", "result": "failed to inhibit the enzyme activity"}]}, {"smiles": "C/C(=C\\CC/C(C)=C/CC[C@]1(C)CCc2cc(O)cc(C)c2O1)CC/C=C(\\C)C(=O)O", "note": "[δTE-13’-COOH]", "values": [{"measurement": "cell viability", "setting": "[4]", "result": "decreased the viability"}, {"measurement": "effect on body weight", "setting": "[11]; compared with the control diet", "result": "no effect"}, {"measurement": "effect on food intake", "setting": "[11]; compared with the control diet", "result": "no effect"}, {"measurement": "decrease in number of large tumors (> 2 mm^2)", "setting": "[11]; compared with controls, p < 0.05", "result": 58, "unit": "%"}, {"measurement": "colon tumors per mouse", "setting": "[11]; mean ± SEM, n = 15-17, p < 0.01 vs control diet (4.7 ± 0.3)", "result": "3.1 ± 0.3", "unit": "tumors per mouse"}, {"measurement": "apoptosis (annexin V staining)", "setting": "[7]", "result": "induced early and late-stage apoptosis"}, {"measurement": "cell viability", "setting": "[8]", "result": "decreased the viability"}, {"measurement": "LC3-II, a marker of autophagy", "setting": "[9]", "result": "increase of LC3-II"}]}]}
